Measured values published in paper PMC11044719 (Journal of Enzyme Inhibition and Medicinal Chemistry, 2024).

Tests used:
FGFR4 kinase = FGFR4 kinase (Homo sapiens, UniProt P22455); assay: biochemical; format: biochemical; conditions: for inhibition at 1 µM: read-out: % inhibition against FGFR4 kinase
[1] = Metabolic stability assay in human liver microsomes; format: in vitro ADME; conditions: pH 7
[2] = Metabolic stability assay in mouse liver microsomes; format: in vitro ADME; conditions: pH 7
How it was run: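 Human or mouse liver microsomes (0.5 mg/ml) were pre-incubated 5 min at 37 °C with 1 μM test compound in 0.1 M phosphate buffer, pH 7. NADPH regenerating system was added and the mix incubated 30 min at 37 °C. Acetonitrile with internal standard stopped the reaction. Parent compound was measured by LC-MS/MS, with % remaining at 30 min versus 0 min, in duplicate.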

FGFR3 = FGFR3 (Homo sapiens, UniProt P22607); assay: In vitro kinase assay; format: biochemical; conditions: read-out: % inhibition at 1 μM FGFR3
How it was run: (§1)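 Test compound at 0.1 and 1 μM against each FGFR isoform with ATP at its Km concentration; percent inhibition reported.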

FGFR1 = FGFR1 (Homo sapiens, UniProt P11362); assay: In vitro kinase assay; format: biochemical; conditions: read-out: % inhibition at 1 μM FGFR1
How it was run: as §1

FGFR2 = FGFR2 (Homo sapiens, UniProt P21802); assay: In vitro kinase assay; format: biochemical; conditions: read-out: % inhibition at 1 μM FGFR2
How it was run: as §1

Chain of FGFR4 kinase (P22455 22-802): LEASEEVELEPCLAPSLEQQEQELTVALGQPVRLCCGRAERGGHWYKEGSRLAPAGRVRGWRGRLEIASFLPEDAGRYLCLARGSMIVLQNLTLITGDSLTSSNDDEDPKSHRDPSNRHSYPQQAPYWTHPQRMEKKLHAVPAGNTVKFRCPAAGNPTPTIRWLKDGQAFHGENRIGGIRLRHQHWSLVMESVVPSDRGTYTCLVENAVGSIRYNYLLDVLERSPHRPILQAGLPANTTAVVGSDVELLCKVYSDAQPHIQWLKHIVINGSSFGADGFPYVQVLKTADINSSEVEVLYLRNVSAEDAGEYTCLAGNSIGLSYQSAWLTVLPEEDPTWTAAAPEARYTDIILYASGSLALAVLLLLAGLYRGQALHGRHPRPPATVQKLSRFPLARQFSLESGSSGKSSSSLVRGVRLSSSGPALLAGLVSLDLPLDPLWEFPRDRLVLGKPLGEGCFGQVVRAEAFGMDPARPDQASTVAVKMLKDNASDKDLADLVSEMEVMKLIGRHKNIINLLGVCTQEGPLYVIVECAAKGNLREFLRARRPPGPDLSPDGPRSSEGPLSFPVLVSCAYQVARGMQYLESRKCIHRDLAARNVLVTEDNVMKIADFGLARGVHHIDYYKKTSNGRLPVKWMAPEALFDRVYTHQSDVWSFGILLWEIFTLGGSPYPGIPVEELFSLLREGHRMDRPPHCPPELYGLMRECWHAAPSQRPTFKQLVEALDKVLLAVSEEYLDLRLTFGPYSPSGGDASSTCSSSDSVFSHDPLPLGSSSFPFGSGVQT
Chain of FGFR3 (P22607 23-806): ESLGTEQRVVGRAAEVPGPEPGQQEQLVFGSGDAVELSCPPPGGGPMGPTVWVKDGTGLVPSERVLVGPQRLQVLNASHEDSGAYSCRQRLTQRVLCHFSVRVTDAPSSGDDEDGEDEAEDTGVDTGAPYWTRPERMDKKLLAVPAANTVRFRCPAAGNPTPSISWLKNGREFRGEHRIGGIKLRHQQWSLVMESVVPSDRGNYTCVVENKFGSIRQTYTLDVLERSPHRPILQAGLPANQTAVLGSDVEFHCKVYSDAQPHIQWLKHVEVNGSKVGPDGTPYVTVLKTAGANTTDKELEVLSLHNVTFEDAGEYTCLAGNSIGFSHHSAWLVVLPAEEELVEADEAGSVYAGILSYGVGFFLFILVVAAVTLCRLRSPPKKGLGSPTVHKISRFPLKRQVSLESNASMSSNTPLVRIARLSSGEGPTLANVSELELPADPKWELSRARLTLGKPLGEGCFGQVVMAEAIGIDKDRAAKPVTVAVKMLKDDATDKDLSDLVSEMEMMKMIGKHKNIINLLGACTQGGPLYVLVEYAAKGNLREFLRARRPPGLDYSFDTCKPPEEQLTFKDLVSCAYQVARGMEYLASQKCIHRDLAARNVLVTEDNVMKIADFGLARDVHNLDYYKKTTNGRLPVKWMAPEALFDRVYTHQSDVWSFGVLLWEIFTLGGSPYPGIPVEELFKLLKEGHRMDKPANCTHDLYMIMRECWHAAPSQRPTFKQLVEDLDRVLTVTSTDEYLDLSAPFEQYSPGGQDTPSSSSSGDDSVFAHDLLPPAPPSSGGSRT
Chain of FGFR2 (P21802 22-821): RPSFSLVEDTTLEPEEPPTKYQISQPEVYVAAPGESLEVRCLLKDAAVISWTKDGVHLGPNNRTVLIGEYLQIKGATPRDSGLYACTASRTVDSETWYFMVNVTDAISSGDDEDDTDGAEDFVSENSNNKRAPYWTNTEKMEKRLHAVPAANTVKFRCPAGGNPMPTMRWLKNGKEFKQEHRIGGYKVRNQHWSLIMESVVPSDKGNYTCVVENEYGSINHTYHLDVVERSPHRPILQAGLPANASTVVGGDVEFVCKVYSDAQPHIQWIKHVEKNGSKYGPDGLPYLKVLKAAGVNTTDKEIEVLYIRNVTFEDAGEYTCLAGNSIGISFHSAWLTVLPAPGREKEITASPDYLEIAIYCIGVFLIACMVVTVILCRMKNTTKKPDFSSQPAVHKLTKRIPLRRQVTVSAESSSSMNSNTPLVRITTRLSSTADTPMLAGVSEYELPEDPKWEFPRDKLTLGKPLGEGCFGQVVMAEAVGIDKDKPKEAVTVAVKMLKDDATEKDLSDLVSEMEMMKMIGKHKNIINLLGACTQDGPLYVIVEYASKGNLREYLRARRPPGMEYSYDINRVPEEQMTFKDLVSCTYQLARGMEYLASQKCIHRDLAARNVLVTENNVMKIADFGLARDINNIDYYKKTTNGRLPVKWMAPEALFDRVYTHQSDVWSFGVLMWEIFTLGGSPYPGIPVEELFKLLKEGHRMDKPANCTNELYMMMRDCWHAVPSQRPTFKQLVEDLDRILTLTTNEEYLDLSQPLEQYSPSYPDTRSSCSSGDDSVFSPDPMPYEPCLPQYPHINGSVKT
Chain of FGFR1 (P11362 22-822): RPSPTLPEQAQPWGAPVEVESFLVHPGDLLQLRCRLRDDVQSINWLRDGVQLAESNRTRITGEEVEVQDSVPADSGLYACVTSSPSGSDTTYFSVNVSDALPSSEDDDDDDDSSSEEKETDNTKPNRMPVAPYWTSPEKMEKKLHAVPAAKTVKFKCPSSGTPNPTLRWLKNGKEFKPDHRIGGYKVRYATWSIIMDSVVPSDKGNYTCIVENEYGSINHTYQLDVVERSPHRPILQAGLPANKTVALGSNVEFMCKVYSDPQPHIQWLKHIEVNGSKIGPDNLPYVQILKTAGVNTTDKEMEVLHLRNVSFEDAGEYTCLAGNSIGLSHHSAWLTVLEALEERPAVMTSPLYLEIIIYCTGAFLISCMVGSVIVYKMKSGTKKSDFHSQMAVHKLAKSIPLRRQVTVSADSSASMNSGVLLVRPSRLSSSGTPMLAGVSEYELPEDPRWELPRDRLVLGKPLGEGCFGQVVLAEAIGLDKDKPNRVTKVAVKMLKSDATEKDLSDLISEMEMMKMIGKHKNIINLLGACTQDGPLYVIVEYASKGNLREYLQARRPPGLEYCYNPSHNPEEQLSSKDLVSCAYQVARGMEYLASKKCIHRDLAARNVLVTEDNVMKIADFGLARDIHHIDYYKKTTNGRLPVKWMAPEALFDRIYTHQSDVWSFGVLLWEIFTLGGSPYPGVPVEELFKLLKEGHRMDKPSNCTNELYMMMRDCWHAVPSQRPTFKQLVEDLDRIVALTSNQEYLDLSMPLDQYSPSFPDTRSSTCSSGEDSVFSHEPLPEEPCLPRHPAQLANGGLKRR

| inhibition at 1 µM (FGFR4 kinase) [%] | Compound | also measured |
| --- | --- | --- |
| 21 | C=CC(=O)Nc1ccccc1C(=O)Nc1cccnn1 [2a, 2-Acrylamido-N-(pyridazin-3-yl)benzamide] |  |
| 9 | C=CC(=O)Nc1ccccc1C(=O)Nc1ccccn1 [2b, 2-Acrylamido-N-(pyridin-2-yl)benzamide] |  |
| 7 | C=CC(=O)Nc1ccccc1C(=O)Nc1cccnc1 [2c, 2-Acrylamido-N-(pyridin-3-yl)benzamide] |  |
| 6 | C=CC(=O)Nc1ccccc1C(=O)Nc1ncccn1 [2d, 2-Acrylamido-N-(pyrimidin-2-yl)benzamide] |  |
| 12 | C=CC(=O)Nc1ccccc1C(=O)Nc1ccncn1 [2e, 2-Acrylamido-N-(pyrimidin-4-yl)benzamide] |  |
| 9 | C=CC(=O)Nc1ccccc1C(=O)Nc1cnccn1 [2f, 2-Acrylamido-N-(pyrazin-2-yl)benzamide] |  |
| 30 | C=CC(=O)Nc1ccccc1C(=O)Nc1ccc(Cl)nn1 [2g, 2-Acrylamido-N-(6-chloropyridazin-3-yl)benzamide] |  |
| 44 | C#Cc1ccc(NC(=O)c2ccccc2NC(=O)C=C)cn1 [2h, 2-Acrylamido-N-(6-ethynylpyridin-3-yl)benzamide] |  |
| 49 | C#Cc1ccc(NC(=O)c2ccccc2NC(=O)C=C)nn1 [2i, 2-Acrylamido-N-(6-ethynylpyridazin-3-yl)benzamide] |  |
| 5 | C=CC(=O)Nc1ccccc1C(=O)Nc1cc(C)on1 [2j, 2-Acrylamido-N-(5-methylisoxazol-3-yl)benzamide] |  |
| 4 | C=CC(=O)Nc1ccccc1C(=O)Nc1n[nH]c2ccccc12 [2k, 2-Acrylamido-N-(1H-indazol-3-yl)benzamide] |  |
| 0 | C=CC(=O)Nc1ccccc1C(=O)Nc1ncnc2ccccc12 [2l, 2-Acrylamido-N-(quinazolin-4-yl)benzamide] |  |
| 10 | C=CC(=O)Nc1ccccc1C(=O)Nc1ccc(C#CCN(C)C)nn1 [4a, 2-Acrylamido-N-(6–(3-(dimethylamino)prop-1-yn-1-yl)pyridazin-3-yl)benzamide] |  |
| 47 | C=CC(=O)Nc1ccccc1C(=O)Nc1ccc(C#CCOC)nn1 [4b, 2-Acrylamido-N-(6–(3-methoxyprop-1-yn-1-yl)pyridazin-3-yl)benzamide] |  |
| 97 | C=CC(=O)Nc1ccccc1C(=O)Nc1ccc(C#Cc2ccc(OC)cc2)nn1 [4c, 2-Acrylamido-N-(6-((4-methoxyphenyl)ethynyl)pyridazin-3-yl)benzamide] | IC50 (FGFR4 kinase): 33 nM; fold more potent than staurosporin (IC50) (FGFR4 kinase): 5 fold; fold improvement of IC50 compared to that of other derivatives (FGFR4 kinase; FGFR4 IC50 compared with other derivatives of Table 3): ~10 fold; remaining at 0.5 h, 1 μM [1]: 7.5%; remaining at 0.5 h, 1 μM [2]: 25.2%; inhibition at 1 µM (FGFR3): 0% |
| 86 | C=CC(=O)Nc1ccccc1C(=O)Nc1ccc(C#Cc2cccc(OC)c2)nn1 [4d, 2-Acrylamido-N-(6-((3-methoxyphenyl)ethynyl)pyridazin-3-yl)benzamide] | IC50 (FGFR4 kinase): 424 nM |

| inhibition at 1 µM (FGFR4 kinase) [%] | Compound | also measured |
| --- | --- | --- |
| 42 | C=CC(=O)Nc1ccccc1C(=O)Nc1ccc(C#Cc2ccccc2OC)nn1 [4e, 2-Acrylamido-N-(6-((2-methoxyphenyl)ethynyl)pyridazin-3-yl)benzamide] |  |
| 80 | C=CC(=O)Nc1ccccc1C(=O)Nc1ccc(C#Cc2cc(OC)cc(OC)c2)nn1 [4f, 2-Acrylamido-N-(6-((3,5-dimethoxyphenyl)ethynyl)pyridazin-3-yl)benzamide] |  |
| 59 | C=CC(=O)Nc1ccccc1C(=O)Nc1ccc(C#Cc2cccc(N(C)C)c2)nn1 [4g, 2-Acrylamido-N-(6-((3-(dimethylamino)phenyl)ethynyl)pyridazin-3-yl)benzamide] |  |
| 92 | C=CC(=O)Nc1ccccc1C(=O)Nc1ccc(C#Cc2ccc(N(C)C)cc2)nn1 [4h, 2-Acrylamido-N-(6-((4-(dimethylamino)phenyl)ethynyl)pyridazin-3-yl)benzamide] |  |
| 91 | C=CC(=O)Nc1ccccc1C(=O)Nc1ccc(C#Cc2ccccc2)nn1 [4i, 2-Acrylamido-N-(6-(phenylethynyl)pyridazin-3-yl)benzamide] | IC50 (FGFR4 kinase): 235 nM |
| 13 | C=CC(=O)Nc1ccccc1C(=O)Nc1ccc(C#Cc2cccnc2)nn1 [4j, 2-Acrylamido-N-(6-(pyridin-3-ylethynyl)pyridazin-3-yl)benzamide] |  |
| 25 | C=CC(=O)Nc1ccccc1C(=O)Nc1ccc(C#CC2CCCCC2)nn1 [4k, 2-Acrylamido-N-(6-(cyclohexylethynyl)pyridazin-3-yl)benzamide] |  |
| 17 | C=CC(=O)Nc1ccccc1C(=O)Nc1ccc(C#Cc2cccc3ccccc23)nn1 [4l, 2-Acrylamido-N-(6-(naphthalen-1-ylethynyl)pyridazin-3-yl)benzamide] |  |
| 37 | C=CC(=O)Nc1ccccc1C(=O)Nc1ccc(C#CCOc2cccc(OC)c2)nn1 [4m, 2-Acrylamido-N-(6–(3-(3-methoxyphenoxy)prop-1-yn-1-yl)pyridazin-3-yl)benzamide] |  |
| 7 | C=CC(=O)Nc1ccccc1C(=O)Nc1ccc(Oc2cccc(OC)c2)nn1 [4n, 2-Acrylamido-N-(6–(3-methoxyphenoxy)pyridazin-3-yl)benzamide] |  |
| 39 | C=CC(=O)Nc1ccccc1C(=O)Nc1ccc(-c2cccc(OC)c2)nn1 [4o, 2-Acrylamido-N-(6–(3-methoxyphenyl)pyridazin-3-yl)benzamide] |  |
| 26 | C=CC(=O)Nc1ccccc1C(=O)Nc1ccc(CCc2cccc(OC)c2)nn1 [4p, 2-Acrylamido-N-(6–(3-methoxyphenethyl)pyridazin-3-yl)benzamide] |  |
| 13 | C=CC(=O)Nc1ccccc1C(=O)Nc1ccc(CCc2cccc(N(C)C)c2)nn1 [4q, 2-Acrylamido-N-(6–(3-(dimethylamino)phenethyl)pyridazin-3-yl)benzamide] |  |
| 92 | C=CC(=O)Nc1ccccc1C(=O)Nc1ccc(C#Cc2ccc3c(c2)OCO3)nn1 [4s, 2-Acrylamido-N-(6–(2-(1,3-benzodioxol-5-yl)ethynyl)pyridazin-3-yl)benzamide] | IC50 (FGFR4 kinase): 319 nM; remaining at 0.5 h, 1 μM [1]: 62.1%; remaining at 0.5 h, 1 μM [2]: 53.9% |
| 0 | CCC(=O)Nc1ccccc1C(=O)Nc1ccc(C#Cc2ccc(OC)cc2)nn1 [4t, N-[6-[2–(4-methoxyphenyl)ethynyl]pyridazin-3-yl]-2-(propanoylamino)benzamide] |  |
| 97 | C=CC(=O)N[C@H]1CCOC[C@H]1Nc1ncc2cc(-c3c(Cl)c(OC)cc(OC)c3Cl)ccc2n1 [BLU554, fisogatinib, reference compound] | inhibition at 1 µM (FGFR1): 29%; inhibition at 1 µM (FGFR2): 11%; inhibition at 1 µM (FGFR3): 10% |
